Measurements: ChEMBL document CHEMBL1155270, “Modifications at the C-terminus to improve pyrrole-imidazole polyamide activity in cell culture” (J Med Chem, 2009)

test system: LNCaP; assay: Cytotoxicity against human LNCAP cells assessed as cell viability at 0.01 to 30 uM after 48 hrs by WST1 assay; type: functional
How it was run: (§1)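 LNCaP cells were seeded at 10-15 × 10^2 per well and allowed to settle 48 h before polyamide was added as 2× media solutions (DMSO <0.1%). After 48 h exposure, media was replaced and cells recovered 24 h. WST-1 was added for 30 min and A450 read. Wells were corrected for media-only background and normalized to untreated controls.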

Row | Compound | Activity [%]
1 | CN(CCCNC(=O)c1cccc(C(=O)O)c1)CCCNC(=O)c1cc(NC(=O)c2cc(NC(=O)c3nc(NC(=O)c4cc(NC(=O)[C@H](N)CCNC(=O)c5nc(NC(=O)c6cc(NC(=O)c7cc(NC(=O)c8nccn8C)cn7C)cn6C)cn5C)cn4C)cn3C)cn2C)cn1C | <50
2 | Cn1cc(NC(=O)c2cc(NC(=O)c3cc(NC(=O)c4nc(NC(=O)[C@H](N)CCNC(=O)c5cc(NC(=O)c6cc(NC(=O)c7cc(NC(=O)c8nccn8C)cn7C)cn6C)cn5C)cn4C)cn3C)cn2C)cc1C(=O)NCCCNC(=O)c1cccc(C(=O)O)c1 | <50
3 | Cn1cc(NC(=O)c2cc(NC(=O)c3nc(NC(=O)c4cc(NC(=O)[C@H](N)CCNC(=O)c5nc(NC(=O)c6cc(NC(=O)c7cc(NC(=O)c8nccn8C)cn7C)cn6C)cn5C)cn4C)cn3C)cn2C)cc1C(=O)NCCCNC(=O)c1cccc(C(=O)O)c1 | <50
4 | Cn1cc(NC(=O)c2cc(NC(=O)c3nc(NC(=O)c4cc(NC(=O)[C@H](N)CCNC(=O)c5nc(NC(=O)c6cc(NC(=O)c7cc(NC(=O)c8nccn8C)cn7C)cn6C)cn5C)cn4C)cn3C)cn2C)cc1C(=O)NCCCCCCCNC(=O)c1cccc(C(=O)O)c1 | <50

test system: Nucleic Acid; assay: Binding affinity to 14mer DNA assessed as change in melting temperature by spectrophotometry; type: nucleic-acid assay
How it was run: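 Thermal melting of 14-mer oligonucleotide duplexes (HRE or ARE sequence) with and without polyamide, read by UV spectrophotometry in 1 cm quartz cuvettes with a thermostatted holder. Buffer was 10 mM sodium cacodylate, 10 mM KCl, 10 mM MgCl2, 5 mM CaCl2, pH 7.0. ΔTm is taken relative to the free duplex.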

Row | ΔTm [°C] | Compound
5 | 0.1 | Cn1cc(NC(=O)c2cc(NC(=O)c3cc(NC(=O)c4nc(NC(=O)[C@H](N)CCNC(=O)c5nc(NC(=O)c6cc(NC(=O)c7nc(NC(=O)c8nccn8C)cn7C)cn6C)cn5C)cn4C)cn3C)cn2C)cc1C(=O)NCCCON
6 | 2.1 | Cn1cc(NC(=O)c2cc(NC(=O)c3cc(NC(=O)c4nc(NC(=O)[C@H](N)CCNC(=O)c5nc(NC(=O)c6cc(NC(=O)c7nc(NC(=O)c8nccn8C)cn7C)cn6C)cn5C)cn4C)cn3C)cn2C)cc1C(=O)NCCCCCCCN
7 | 6.4 | CN(CCCN)CCCNC(=O)c1cc(NC(=O)c2cc(NC(=O)c3nc(NC(=O)c4cc(NC(=O)[C@H](N)CCNC(=O)c5nc(NC(=O)c6cc(NC(=O)c7cc(NC(=O)c8nccn8C)cn7C)cn6C)cn5C)cn4C)cn3C)cn2C)cn1C
8 | 3.6 | CN(C)CCCNC(=O)CCNC(=O)c1cc(NC(=O)c2cc(NC(=O)c3nc(NC(=O)c4cc(NC(=O)[C@H](N)CCNC(=O)c5nc(NC(=O)c6cc(NC(=O)c7cc(NC(=O)c8nccn8C)cn7C)cn6C)cn5C)cn4C)cn3C)cn2C)cn1C
9 | 4 | CN(CCCNC(=O)c1cccc(C(=O)O)c1)CCCNC(=O)c1cc(NC(=O)c2cc(NC(=O)c3nc(NC(=O)c4cc(NC(=O)[C@H](N)CCNC(=O)c5nc(NC(=O)c6cc(NC(=O)c7cc(NC(=O)c8nccn8C)cn7C)cn6C)cn5C)cn4C)cn3C)cn2C)cn1C
10 | 0.5 | Cn1cc(NC(=O)c2cc(NC(=O)c3cc(NC(=O)c4nc(NC(=O)[C@H](N)CCNC(=O)c5nc(NC(=O)c6cc(NC(=O)c7nc(NC(=O)c8nccn8C)cn7C)cn6C)cn5C)cn4C)cn3C)cn2C)cc1C(=O)NCCCNC(=O)c1cccc(C(=O)O)c1
11 | 4.1 | Cn1cc(NC(=O)c2cc(NC(=O)c3cc(NC(=O)c4nc(NC(=O)[C@H](N)CCNC(=O)c5nc(NC(=O)c6cc(NC(=O)c7nc(NC(=O)c8nccn8C)cn7C)cn6C)cn5C)cn4C)cn3C)cn2C)cc1C(=O)NCCCN
12 | 1.5 | Cn1cc(NC(=O)c2cc(NC(=O)c3nc(NC(=O)c4cc(NC(=O)[C@H](N)CCNC(=O)c5nc(NC(=O)c6cc(NC(=O)c7cc(NC(=O)c8nccn8C)cn7C)cn6C)cn5C)cn4C)cn3C)cn2C)cc1C(=O)NCCCNC(=O)c1cccc(C(=O)O)c1
13 | 3.1 | CN(CCCN)CCCNC(=O)c1cc(NC(=O)c2cc(NC(=O)c3cc(NC(=O)c4nc(NC(=O)[C@H](N)CCNC(=O)c5nc(NC(=O)c6cc(NC(=O)c7nc(NC(=O)c8nccn8C)cn7C)cn6C)cn5C)cn4C)cn3C)cn2C)cn1C
14 | 2.6 | Cn1cc(NC(=O)c2cc(NC(=O)c3nc(NC(=O)c4cc(NC(=O)[C@H](N)CCNC(=O)c5nc(NC(=O)c6cc(NC(=O)c7cc(NC(=O)c8nccn8C)cn7C)cn6C)cn5C)cn4C)cn3C)cn2C)cc1C(=O)NCCCCCCCNC(=O)c1cccc(C(=O)O)c1
15 | 5.3 | Cn1cc(NC(=O)c2cc(NC(=O)c3nc(NC(=O)c4cc(NC(=O)[C@H](N)CCNC(=O)c5nc(NC(=O)c6cc(NC(=O)c7cc(NC(=O)c8nccn8C)cn7C)cn6C)cn5C)cn4C)cn3C)cn2C)cc1C(=O)NCCCN
16 | -0.9 | Cn1cc(NC(=O)c2cc(NC(=O)c3nc(NC(=O)c4cc(NC(=O)[C@H](N)CCNC(=O)c5nc(NC(=O)c6cc(NC(=O)c7cc(NC(=O)c8nccn8C)cn7C)cn6C)cn5C)cn4C)cn3C)cn2C)cc1C(=O)NCCCCCCCN
17 | 0.9 | CN(CCCNC(=O)c1cccc(C(=O)O)c1)CCCNC(=O)c1cc(NC(=O)c2cc(NC(=O)c3cc(NC(=O)c4nc(NC(=O)[C@H](N)CCNC(=O)c5nc(NC(=O)c6cc(NC(=O)c7nc(NC(=O)c8nccn8C)cn7C)cn6C)cn5C)cn4C)cn3C)cn2C)cn1C
18 | 0.7 | Cn1cc(NC(=O)c2cc(NC(=O)c3cc(NC(=O)c4nc(NC(=O)[C@H](N)CCNC(=O)c5nc(NC(=O)c6cc(NC(=O)c7nc(NC(=O)c8nccn8C)cn7C)cn6C)cn5C)cn4C)cn3C)cn2C)cc1C(=O)NCCCCCCCNC(=O)c1cccc(C(=O)O)c1

test system: Nucleic Acid; assay: Binding affinity to 5'-GTGCATACGTGGGC-3' sequence of DNA assessed as change in melting temperature by spectrophotometry; type: nucleic-acid assay

Row | ΔTm [°C] | Compound
19 | 1.6 | CN(C)CCCNC(=O)CCNC(=O)c1cc(NC(=O)c2cc(NC(=O)c3cc(NC(=O)c4nc(NC(=O)[C@H](N)CCNC(=O)c5nc(NC(=O)c6cc(NC(=O)c7nc(NC(=O)c8nccn8C)cn7C)cn6C)cn5C)cn4C)cn3C)cn2C)cn1C
20 | 10.6 | Cn1cc(NC(=O)c2cc(NC(=O)c3nc(NC(=O)c4cc(NC(=O)[C@H](N)CCNC(=O)c5nc(NC(=O)c6cc(NC(=O)c7cc(NC(=O)c8sccc8Cl)cn7C)cn6C)cn5C)cn4C)cn3C)cn2C)cc1C(=O)NCCCON
21 | 9.5 | Cn1cc(NC(=O)c2cc(NC(=O)c3nc(NC(=O)c4cc(NC(=O)[C@H](N)CCNC(=O)c5nc(NC(=O)c6cc(NC(=O)c7cc(NC(=O)c8sccc8Cl)cn7C)cn6C)cn5C)cn4C)cn3C)cn2C)cc1C(=O)NCCCNC(=O)c1cccc(C(=O)O)c1
22 | 14.8 | CN(CCCN)CCCNC(=O)c1cc(NC(=O)c2cc(NC(=O)c3nc(NC(=O)c4cc(NC(=O)[C@H](N)CCNC(=O)c5nc(NC(=O)c6cc(NC(=O)c7cc(NC(=O)c8sccc8Cl)cn7C)cn6C)cn5C)cn4C)cn3C)cn2C)cn1C
23 | 9 | Cn1cc(NC(=O)c2cc(NC(=O)c3nc(NC(=O)c4cc(NC(=O)[C@H](N)CCNC(=O)c5nc(NC(=O)c6cc(NC(=O)c7cc(NC(=O)c8sccc8Cl)cn7C)cn6C)cn5C)cn4C)cn3C)cn2C)cc1C(=O)NCCCCCCCNC(=O)c1cccc(C(=O)O)c1
24 | 12.7 | Cn1cc(NC(=O)c2cc(NC(=O)c3nc(NC(=O)c4cc(NC(=O)[C@H](N)CCNC(=O)c5nc(NC(=O)c6cc(NC(=O)c7cc(NC(=O)c8sccc8Cl)cn7C)cn6C)cn5C)cn4C)cn3C)cn2C)cc1C(=O)NCCCCCCCN
25 | 13.5 | Cn1cc(NC(=O)c2cc(NC(=O)c3nc(NC(=O)c4cc(NC(=O)[C@H](N)CCNC(=O)c5nc(NC(=O)c6cc(NC(=O)c7cc(NC(=O)c8sccc8Cl)cn7C)cn6C)cn5C)cn4C)cn3C)cn2C)cc1C(=O)NCCCN
26 | 12.4 | CN(C)CCCNC(=O)CCNC(=O)c1cc(NC(=O)c2cc(NC(=O)c3nc(NC(=O)c4cc(NC(=O)[C@H](N)CCNC(=O)c5nc(NC(=O)c6cc(NC(=O)c7cc(NC(=O)c8sccc8Cl)cn7C)cn6C)cn5C)cn4C)cn3C)cn2C)cn1C

test system: LNCaP; assay: Cytotoxicity against human LNCAP cells after 48 hrs by WST1 assay; type: functional, cell-based; how it was run: as §1

Row | Compound | IC50 [µM]
27 | Cn1cc(NC(=O)c2cc(NC(=O)c3cc(NC(=O)c4nc(NC(=O)[C@H](N)CCNC(=O)c5cc(NC(=O)c6cc(NC(=O)c7cc(NC(=O)c8nccn8C)cn7C)cn6C)cn5C)cn4C)cn3C)cn2C)cc1C(=O)NCCCNC(=O)c1cccc(C(=O)O)c1 | > 30

test system: Nucleic Acid; assay: Binding affinity to 5'-TTGCAGAACAGCAA-3' sequence of DNA assessed as change in melting temperature by spectrophotometry; type: nucleic-acid assay

Row | ΔTm [°C] | Compound
28 | 14.3 | CN(C)CCCNC(=O)CCNC(=O)c1cc(NC(=O)c2cc(NC(=O)c3cc(NC(=O)c4nc(NC(=O)[C@H](N)CCNC(=O)c5cc(NC(=O)c6cc(NC(=O)c7cc(NC(=O)c8nccn8C)cn7C)cn6C)cn5C)cn4C)cn3C)cn2C)cn1C
29 | 16.2 | Cn1cc(NC(=O)c2cc(NC(=O)c3cc(NC(=O)c4nc(NC(=O)[C@H](N)CCNC(=O)c5cc(NC(=O)c6cc(NC(=O)c7cc(NC(=O)c8nccn8C)cn7C)cn6C)cn5C)cn4C)cn3C)cn2C)cc1C(=O)NCCCN
30 | 11.1 | Cn1cc(NC(=O)c2cc(NC(=O)c3cc(NC(=O)c4nc(NC(=O)[C@H](N)CCNC(=O)c5cc(NC(=O)c6cc(NC(=O)c7cc(NC(=O)c8nccn8C)cn7C)cn6C)cn5C)cn4C)cn3C)cn2C)cc1C(=O)NCCCNC(=O)c1cccc(C(=O)O)c1
31 | 14.3 | Cn1cc(NC(=O)c2cc(NC(=O)c3cc(NC(=O)c4nc(NC(=O)[C@H](N)CCNC(=O)c5cc(NC(=O)c6cc(NC(=O)c7cc(NC(=O)c8nccn8C)cn7C)cn6C)cn5C)cn4C)cn3C)cn2C)cc1C(=O)NCCCCCCCN
32 | 17.3 | CN(CCCN)CCCNC(=O)c1cc(NC(=O)c2cc(NC(=O)c3cc(NC(=O)c4nc(NC(=O)[C@H](N)CCNC(=O)c5cc(NC(=O)c6cc(NC(=O)c7cc(NC(=O)c8nccn8C)cn7C)cn6C)cn5C)cn4C)cn3C)cn2C)cn1C
